What was measured:
[1] = molecular target: T1, Neutrophil elastase (Homo sapiens) (UniProt P08246)
T1 sequence (whole entry): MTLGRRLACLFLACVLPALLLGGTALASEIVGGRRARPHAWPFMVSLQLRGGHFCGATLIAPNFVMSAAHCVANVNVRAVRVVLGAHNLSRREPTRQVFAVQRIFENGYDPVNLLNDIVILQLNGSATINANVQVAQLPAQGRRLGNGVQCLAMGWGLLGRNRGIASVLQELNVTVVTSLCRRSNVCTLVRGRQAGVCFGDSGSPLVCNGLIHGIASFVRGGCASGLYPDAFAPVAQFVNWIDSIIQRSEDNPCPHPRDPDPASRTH

Cricetinae gen. sp. [2] = assay: Compound was evaluated in vivo for inhibition of HLE-induced hemorrhage in hamster lung at 10 ug 30 min after administration prior to HLE; format: functional, Cricetulus griseus
Procedure, shortened: (§1)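 Hamster, intratracheal dosing of compound (per animal) 30 min before IT instillation of 50 μg HLE (50 units in Experimental); hemorrhage read 3 h later: lungs lavaged with saline, hemoglobin in lavage measured at 414 nm. Percent inhibition from drug-treated vs vehicle-treated hemorrhage; three animals per dose and time. Titration at 100, 30, 10, 3 μg/animal gives ED50.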

Cricetinae gen. sp. [3] = assay: Compound was evaluated in vivo for inhibition of HLE-induced hemorrhage in hamster lung at 200 microg 2 hr after administration prior to HLE; format: functional, Cricetulus griseus
Procedure, shortened: (§2)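 Hamster duration protocol: 200 μg/animal given intratracheally 60, 120, 180 or 240 min before IT HLE instillation; hemorrhage scored after 3 h as hemoglobin (414 nm) in saline lung lavage, relative to vehicle-treated animals; three animals per point. T50 taken as time at which 50% inhibition is still obtained.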

Cricetinae gen. sp. [4] = assay: Compound was evaluated in vivo for inhibition of HLE-induced hemorrhage in hamster lung at 200 microg 4 hr after administration prior to HLE; format: functional, Cricetulus griseus
Procedure, shortened: as §2

Cricetinae gen. sp. [5] = assay: Compound was evaluated in vivo for inhibition of HLE-induced hemorrhage in hamster lung at 200 microg 3h after administration prior to HLE; format: functional, Cricetulus griseus
Procedure, shortened: as §2

Cricetinae gen. sp. [6] = assay: Compound was evaluated in vivo for inhibition of HLE-induced hemorrhage in hamster lung at 200 microg 1 hr after administration prior to HLE; format: functional, Cricetulus griseus
Procedure, shortened: as §2

Cricetinae gen. sp. [7] = assay: Compound was evaluated in vivo for inhibition of HLE-induced hemorrhage in hamster lung at 100 microg 30 min after administration prior to HLE; format: functional, Cricetulus griseus
Procedure, shortened: as §1

Cricetinae gen. sp. [8] = assay: Compound was evaluated in vivo for inhibition of HLE-induced hemorrhage in hamster lung at 30 ug 30 min after administration prior to HLE; format: functional, Cricetulus griseus
Procedure, shortened: as §1

Cricetinae gen. sp. [9] = assay: Compound was evaluated in vivo for inhibition of HLE-induced hemorrhage in hamster lung at 3 ug 30 min after administration prior to HLE; format: functional, Cricetulus griseus
Procedure, shortened: as §1

[10] = Half-life value of the compound.; format: ADME
Procedure, shortened: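 Chemical stability: compound dissolved at 1 mg/mL in 0.5 M MOPS, pH 8.0, held at 25 °C in capped vial; aliquots quenched in 2% aqueous TFA and analysed by reverse-phase HPLC over one to two half-lives. Peak areas fit to first-order decay F(t)=A/2^(t/t1/2) to give t1/2.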

Neutrophil elastase = molecular target: T2, Neutrophil elastase (Homo sapiens, UniProt P08246); assay: In vitro inhibitory activity against human leukocyte elastase
T2 sequence (P08246 whole entry): T1 sequence (whole entry)

Cricetinae gen. sp. [11] = assay: Compound was evaluated in vivo for inhibition of HLE-induced hemorrhage in hamster lung at 100 microg 30 min after administration; format: functional, Cricetulus griseus
Procedure, shortened: as §1

Cricetinae gen. sp. [12] = assay: Compound was evaluated in vivo for inhibition of HLE-induced hemorrhage in hamster lung at 100 microg, 30 min after administration; format: functional, Cricetulus griseus
Procedure, shortened: as §1

Cricetinae gen. sp. [13] = assay: Compound was evaluated in vivo for inhibition of HLE-induced hemorrhage in hamster lung at 200 microg, 3h after administration prior to HLE; format: functional, Cricetulus griseus
Procedure, shortened: as §2

Cricetinae gen. sp. [14] = assay: Compound was evaluated in vivo for inhibition of HLE-induced hemorrhage in hamster lung at 200 microg, 2 hr after administration prior to HLE; format: functional, Cricetulus griseus
Procedure, shortened: as §2

Cricetinae gen. sp. [15] = assay: Compound was evaluated in vivo for inhibition of HLE-induced hemorrhage in hamster lung at 30 microg, 30 min after administration prior to HLE; format: functional, Cricetulus griseus
Procedure, shortened: as §1

Cricetinae gen. sp. [16] = assay: Compound was evaluated in vivo for inhibition of HLE-induced hemorrhage in hamster lung at 10 microg, 30 min after administration prior to HLE; format: functional, Cricetulus griseus
Procedure, shortened: as §1

Cricetinae gen. sp. [17] = assay: Compound was evaluated in vivo for inhibition of HLE-induced hemorrhage in hamster lung at 100 microg, 30 min after administration prior to HLE; format: functional, Cricetulus griseus
Procedure, shortened: as §1

Cricetinae gen. sp. [18] = assay: Compound was evaluated in vivo for inhibition of HLE-induced hemorrhage in hamster lung at 400 microg, 5 min after administration; format: functional, Cricetulus griseus
Cricetinae gen. sp. [19] = assay: Compound was evaluated in vivo for inhibition of HLE-induced hemorrhage in hamster lung at 30microg, 30 min after administration prior to HLE; format: functional, Cricetulus griseus
Procedure, shortened: as §1

Cricetinae gen. sp. [20] = assay: Compound was evaluated in vivo for inhibition of HLE-induced hemorrhage in hamster lung at 10microg, 30 min after administration prior to HLE; format: functional, Cricetulus griseus
Procedure, shortened: as §1

Cricetinae gen. sp. [21] = assay: Compound was evaluated in vivo for inhibition of HLE-induced hemorrhage in hamster lung at 200 microg, 1 hr after administration prior to HLE; format: functional, Cricetulus griseus
Procedure, shortened: as §2

Cricetinae gen. sp. [22] = assay: Compound was evaluated in vivo for inhibition of HLE-induced hemorrhage in hamster lung at 30 microg, 30 min after administration prior to HLE
Cricetinae gen. sp. [23] = assay: Compound was evaluated in vivo for inhibition of HLE-induced hemorrhage in hamster lung at 200 microg, 4 hr after administration prior to HLE; format: functional, Cricetulus griseus
Procedure, shortened: as §2

Cricetinae gen. sp. [24] = assay: Compound was evaluated in vivo for inhibition of HLE-induced hemorrhage in hamster lung at 3 microg, 30 min after administration prior to HLE; format: functional, Cricetulus griseus
Procedure, shortened: as §1

## CO[C@H]1C(=O)N2C(C(=O)N(C)CCC(=O)O)=C(CSc3nc(=O)c(=O)[nH]n3C)CS(=O)(=O)[C@H]12
[1]
  k obs / 1: 1000 M⁻¹ s⁻¹
Cricetinae gen. sp. [2]
  Inhibition: 45%
Cricetinae gen. sp. [3]
  Inhibition: 87%
Cricetinae gen. sp. [4]
  Inhibition: -23%
Cricetinae gen. sp. [5]
  Inhibition: 46%
Cricetinae gen. sp. [6]
  Inhibition: 95%
Cricetinae gen. sp. [7]
  Inhibition: 96%
Cricetinae gen. sp. [8]
  Inhibition: 74%

## CO[C@H]1C(=O)N2C(C(=O)N3CCCC3C(=O)O)=C(CSc3nc(=O)c(=O)[nH]n3C)CS(=O)(=O)[C@H]12 (stereo partly specified)
Cricetinae gen. sp. [2]
  Inhibition: 80%
Cricetinae gen. sp. [9]
  Inhibition: 61%
[10]
  half-life: 46 h
Neutrophil elastase
  Ki: 0.25 µM
Cricetinae gen. sp. [7]
  Inhibition: 100%
Cricetinae gen. sp. [8]
  Inhibition: 86%

## CC[C@H]1C(=O)N2C(C(=O)OCc3ccc(C(=O)O)cc3)=C(COC(C)=O)CS(=O)(=O)[C@H]12
[1]
  k obs / 1: 5700 M⁻¹ s⁻¹
Cricetinae gen. sp. [11]
  Inhibition: -32%
[10]
  half-life: 40 h

## CO[C@H]1C(=O)N2C(C(=O)N(C)CC(=O)OC(C)(C)C)=C(CSc3nnnn3CC(=O)O)CS(=O)(=O)[C@H]12
[1]
  k obs / 1: 20500 M⁻¹ s⁻¹
Cricetinae gen. sp. [2]
  Inhibition: 20%
Cricetinae gen. sp. [7]
  Inhibition: 91%
Cricetinae gen. sp. [8]
  Inhibition: 59%

## CO[C@H]1C(=O)N2C(C(=O)N(C)CC(=O)O)=C(CSc3nnnn3C)CS(=O)(=O)[C@H]12
[1]
  k obs / 1: 600 M⁻¹ s⁻¹

## CO[C@H]1C(=O)N2C(C(=O)N3CCOCC3)=C(COC(C)=O)CS(=O)(=O)[C@H]12
[1]
  k obs / 1: 35200 M⁻¹ s⁻¹
Cricetinae gen. sp. [12]
  Inhibition: -21%
[10]
  half-life: 13 h

## CO[C@H]1C(=O)N2C(C(=O)N(C)CC(=O)OC(C)(C)C)=C(CSc3nc(=O)c(=O)[nH]n3C)CS(=O)(=O)[C@H]12
[1]
  k obs / 1: 19300 M⁻¹ s⁻¹
Cricetinae gen. sp. [2]
  Inhibition: 65%
Cricetinae gen. sp. [13]
  Inhibition: 38%
Cricetinae gen. sp. [6]
  Inhibition: 89%
Cricetinae gen. sp. [7]
  Inhibition: 98%
Cricetinae gen. sp. [8]
  Inhibition: 94%
Cricetinae gen. sp. [14]
  Inhibition: 84%

## CO[C@H]1C(=O)N2C(C(=O)N(C)[C@H](C)C(=O)O)=C(COC(C)=O)CS(=O)(=O)[C@H]12
[1]
  k obs / 1: 900 M⁻¹ s⁻¹
Cricetinae gen. sp. [15]
  Inhibition: 90%
Cricetinae gen. sp. [16]
  Inhibition: 29%
Cricetinae gen. sp. [17]
  Inhibition: 97%

## CO[C@H]1C(=O)N2C(C(=O)OC(C)(C)C)=C(COC(=O)CCC(=O)O)CS(=O)(=O)[C@H]12
Cricetinae gen. sp. [18]
  Inhibition: 98%

## CO[C@H]1C(=O)N2C(C(=O)N(C)CC(=O)O)=C(COC(=O)NCc3ccccc3)CS(=O)(=O)[C@H]12
[1]
  k obs / 1: 600 M⁻¹ s⁻¹
Cricetinae gen. sp. [19]
  Inhibition: 93%
Cricetinae gen. sp. [20]
  Inhibition: 27%
Cricetinae gen. sp. [17]
  Inhibition: 91%

## CO[C@H]1C(=O)N2C(C(=O)N(C)[C@@H](C)C(=O)O)=C(COC(C)=O)CS(=O)(=O)[C@H]12
[1]
  k obs / 1: 500 M⁻¹ s⁻¹
Cricetinae gen. sp. [21]
  Inhibition: 94%
Cricetinae gen. sp. [22]
  Inhibition: 89%
Cricetinae gen. sp. [13]
  Inhibition: 47%
Cricetinae gen. sp. [23]
  Inhibition: 21%
Cricetinae gen. sp. [16]
  Inhibition: 78%
Cricetinae gen. sp. [24]
  Inhibition: 50%
Cricetinae gen. sp. [17]
  Inhibition: 96%
Cricetinae gen. sp. [14]
  Inhibition: 81%

## CC[C@H]1C(=O)N2C(C(=O)N(C)CC(=O)O)=C(COC(=O)c3ccc(C(=O)O)cc3)CS(=O)(=O)[C@H]12
[1]
  k obs / 1: 100 M⁻¹ s⁻¹
Cricetinae gen. sp. [21]
  Inhibition: 84%
Cricetinae gen. sp. [13]
  Inhibition: 57%
Cricetinae gen. sp. [14]
  Inhibition: 59%

## CO[C@H]1C(=O)N2C(C(=O)N(C)CC(=O)O)=C(CSc3ccccn3)CS(=O)(=O)[C@H]12
Cricetinae gen. sp. [19]
  Inhibition: 46%
Cricetinae gen. sp. [20]
  Inhibition: 35%
Cricetinae gen. sp. [17]
  Inhibition: 76%
Neutrophil elastase
  Ki: 43 µM

## CO[C@H]1C(=O)N2C(C(=O)N3CCC(O)C3)=C(COC(C)=O)CS(=O)(=O)[C@H]12 (stereo partly specified)
[1]
  k obs / 1: 12000 M⁻¹ s⁻¹

## CO[C@H]1C(=O)N2C(C(=O)N3CCC[C@@H]3C(=O)O)=C(COC(C)=O)CS(=O)(=O)[C@H]12
[10]
  half-life: < 5 h
Neutrophil elastase
  Ki: 3.4 µM
